According to publication PMC11661184 (bioRxiv, 2024):

System: CaM (Calmodulin-agarose)
Assay: CaM-agarose pulldown of TRPA1 constructs
Format: binding
Conditions: basal Ca2+; n=3 independent experiments
Summary of the method: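 HEK293T cells were transfected with tagged TRPA1 constructs and lysed after 16-24 h in Tris pH 8.0 buffer containing 5 mM DDM and 500 µM EGTA. Free Ca²⁺ was set with CaCl₂, calculated from EGTA constants. 100 µg lysate was incubated with CaM-agarose for 1 h at 4 °C, washed, then eluted with 5 mM EGTA. Detection was by anti-FLAG or anti-MBP immunoblot, with tubulin input control. Enrichment is relative to the maximum within each replicate.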

Molecule	CaM binding at basal Ca2+ concentration
Quad: hTRPA1 W1103A/V1106A/L1107A/V1110A (protein) MKRSLRKMWRPGEKKEPQGVVYEDVPDDTEDFKESLKVVFEGSAYGLQNFNKQKKLKRCDDMDTFFLHYAAAEGQIELMEKITRDSSLEVLHEMDDYGNTPLHCAVEKNQIESVKFLLSRGANPNLRNFNMMAPLHIAVQGMNNEVMKVLLEHRTIDVNLEGENGNTAVIIACTTNNSEALQILLKKGAKPCKSNKWGCFPIHQAAFSGSKECMEIILRFGEEHGYSRQLHINFMNNGKATPLHLAVQNGDLEMIKMCLDNGAQIDPVEKGRCTAIHFAATQGATEIVKLMISSYSGSVDIVNTTDGCHETMLHRASLFDHHELADYLISVGADINKIDSEGRSPLILATASASWNIVNLLLSKGAQVDIKDNFGRNFLHLTVQQPYGLKNLRPEFMQMQQIKELVMDEDNDGCTPLHYACRQGGPGSVNNLLGFNVSIHSKSKDKKSPLHFAASYGRINTCQRLLQDISDTRLLNEGDLHGMTPLHLAAKNGHDKVVQLLLKKGALFLSDHNGWTALHHASMGGYTQTMKVILDTNLKCTDRLDEDGNTALHFAAREGHAKAVALLLSHNADIVLNKQQASFLHLALHNKRKEVVLTIIRSKRWDECLKIFSHNSPGNKCPITEMIEYLPECMKVLLDFCMLHSTEDKSCRDYYIEYNFKYLQCPLEFTKKTPTQDVIYEPLTALNAMVQNNRIELLNHPVCKEYLLMKWLAYGFRAHMMNLGSYCLGLIPMTILVVNIKPGMAFNSTGIINETSDHSEILDTTNSYLIKTCMILVFLSSIFGYCKEAGQIFQQKRNYFMDISNVLEWIIYTTGIIFVLPLFVEIPAHLQWQCGAIAVYFYWMNFLLYLQRFENCGIFIVMLEVILKTLLRSTVVFIFLLLAFGLSFYILLNLQDPFSSPLLSIIQTFSMMLGDINYRESFLEPYLRNELAHPVLSFAQLVSFTIFVPIVLMNLLIGLAVGDIAEVQKHASLKRIAMQVELHTSLEKKLPLWFLRKVDQKSTIVYPNKPRSGGMLFHIFCFLFCTGEIRQEIPNADKSLEMEILKQKYRLKDLTFLLEKQHELIKLIIQKMEIISETEDDDSHCSFQDRFKKEQMEQRNSRANTAARAAKAKTHHLEP	similarly ablated CaM binding
RK/AA (protein) MKRSLRKMWRPGEKKEPQGVVYEDVPDDTEDFKESLKVVFEGSAYGLQNFNKQKKLKRCDDMDTFFLHYAAAEGQIELMEKITRDSSLEVLHEMDDYGNTPLHCAVEKNQIESVKFLLSRGANPNLRNFNMMAPLHIAVQGMNNEVMKVLLEHRTIDVNLEGENGNTAVIIACTTNNSEALQILLKKGAKPCKSNKWGCFPIHQAAFSGSKECMEIILRFGEEHGYSRQLHINFMNNGKATPLHLAVQNGDLEMIKMCLDNGAQIDPVEKGRCTAIHFAATQGATEIVKLMISSYSGSVDIVNTTDGCHETMLHRASLFDHHELADYLISVGADINKIDSEGRSPLILATASASWNIVNLLLSKGAQVDIKDNFGRNFLHLTVQQPYGLKNLRPEFMQMQQIKELVMDEDNDGCTPLHYACRQGGPGSVNNLLGFNVSIHSKSKDKKSPLHFAASYGRINTCQRLLQDISDTRLLNEGDLHGMTPLHLAAKNGHDKVVQLLLKKGALFLSDHNGWTALHHASMGGYTQTMKVILDTNLKCTDRLDEDGNTALHFAAREGHAKAVALLLSHNADIVLNKQQASFLHLALHNKRKEVVLTIIRSKRWDECLKIFSHNSPGNKCPITEMIEYLPECMKVLLDFCMLHSTEDKSCRDYYIEYNFKYLQCPLEFTKKTPTQDVIYEPLTALNAMVQNNRIELLNHPVCKEYLLMKWLAYGFRAHMMNLGSYCLGLIPMTILVVNIKPGMAFNSTGIINETSDHSEILDTTNSYLIKTCMILVFLSSIFGYCKEAGQIFQQKRNYFMDISNVLEWIIYTTGIIFVLPLFVEIPAHLQWQCGAIAVYFYWMNFLLYLQRFENCGIFIVMLEVILKTLLRSTVVFIFLLLAFGLSFYILLNLQDPFSSPLLSIIQTFSMMLGDINYRESFLEPYLRNELAHPVLSFAQLVSFTIFVPIVLMNLLIGLAVGDIAEVQKHASLKRIAMQVELHTSLEKKLPLWFLRKVDQKSTIVYPNKPRSGGMLFHIFCFLFCTGEIRQEIPNADKSLEMEILKQKYRLKDLTFLLEKQHELIKLIIQKMEIISETEDDDSHCSFQDRFKKEQMEQRNSAWNTVLRAVAAKTHHLEP	similarly ablated CaM binding
